The values that follow come from ChEMBL document CHEMBL4680091, “Discovery of Novel Spiro[3H-indole-3,2'-pyrrolidin]-2(1H)-one Compounds as Chemically Stable and Orally Active Inhibitors of the MDM2-p53 Interaction” (J Med Chem, 2016).

For data set [1], the target named is Tumour suppressor p53/oncoprotein Mdm2 (Homo sapiens, UniProt Q00987). Description: Inhibition of GST-tagged MDM2 (amino acids 17 to 111 residues)/p53 (unknown origin) interaction incubated for 15 mins by. It counts as protein assay.
A further data set deals with SK-OV-3. Description: Antiproliferative activity against human SK-OV-3 cells expression p53 mutant incubated for 3 days by Alamar Blue dye based assay. It counts as functional, cell-based. The settings on record: SK-OV-3, 72 h. The procedure, abridged: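 p53-mutant SK-OV-3 cells were used in a growth/proliferation assay, with compounds tested up to 25 μM.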
A further data set has as its system SJSA-1. Description: Antiproliferative activity against human SJSA-1 cells expression wild type p53 incubated for 3 days by Alamar Blue dye based assay. It counts as functional, cell-based. The settings on record: SJSA-1, 72 h. For orientation: Alamar Blue is a resazurin reagent that responds to reducing activity.
Data set [2] is described as follows: Oral bio availability in NMRI mouse at 50 mg/kg. It counts as ADME, organism-based. The settings on record: in vivo. The procedure, abridged:
(§1)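 Non-tumor-bearing female NMRI nude mice were given a single dose by one of two routes. The iv arm received 5 mg/kg as a bolus in 25% HP-B-CD. The po arm received 50 mg/kg in 0.5% Natrosol (pH 7-8, NaOH titrated). Both used 10 ml/kg. Plasma levels were measured by LC/MS/MS, n=3 per dose group. Parameters came from non-compartmental analysis, with AUC0-24h by linear trapezoidal interpolation.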

Data set [3] in a line: Clearance in NMRI mouse at 5 mg/kg, iv. It counts as ADME, organism-based. The settings on record: in vivo. Summed up:
as §1

Data set [4] in a line: AUC (0 to 24 hrs) in NMRI mouse at 50 mg/kg, po. It counts as ADME, organism-based. Set-up: time < 24 hr, route oral, dose 50 mg/kg. The following applies: in vivo. The procedure, abridged: as §1
The nature of data set [5]: Volume of distribution at steady state in NMRI mouse at 5 mg/kg, iv. It counts as ADME, organism-based. The following applies: in vivo, read-out: Vdss. Summed up:
as §1

A short description of data set [6]: Cmax in NMRI mouse at 50 mg/kg, po. It counts as ADME, organism-based. Set-up: route oral, dose 50 mg/kg. The following applies: in vivo. Summed up:
as §1

Sequence of Tumour suppressor p53/oncoprotein Mdm2 (P04637 whole entry, the tested form may be a part): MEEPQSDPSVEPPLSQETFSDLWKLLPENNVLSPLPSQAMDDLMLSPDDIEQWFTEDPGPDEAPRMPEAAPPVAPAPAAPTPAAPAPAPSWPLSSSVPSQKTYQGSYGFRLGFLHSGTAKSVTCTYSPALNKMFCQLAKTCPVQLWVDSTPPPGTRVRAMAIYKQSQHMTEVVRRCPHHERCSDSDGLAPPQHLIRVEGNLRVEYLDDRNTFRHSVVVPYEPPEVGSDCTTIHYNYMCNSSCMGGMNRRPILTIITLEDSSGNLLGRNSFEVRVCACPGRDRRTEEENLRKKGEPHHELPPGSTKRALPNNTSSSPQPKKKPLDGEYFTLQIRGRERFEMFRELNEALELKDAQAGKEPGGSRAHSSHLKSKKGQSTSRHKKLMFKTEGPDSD
Sequence of Tumour suppressor p53/oncoprotein Mdm2 (Q00987 whole entry, the tested form may be a part): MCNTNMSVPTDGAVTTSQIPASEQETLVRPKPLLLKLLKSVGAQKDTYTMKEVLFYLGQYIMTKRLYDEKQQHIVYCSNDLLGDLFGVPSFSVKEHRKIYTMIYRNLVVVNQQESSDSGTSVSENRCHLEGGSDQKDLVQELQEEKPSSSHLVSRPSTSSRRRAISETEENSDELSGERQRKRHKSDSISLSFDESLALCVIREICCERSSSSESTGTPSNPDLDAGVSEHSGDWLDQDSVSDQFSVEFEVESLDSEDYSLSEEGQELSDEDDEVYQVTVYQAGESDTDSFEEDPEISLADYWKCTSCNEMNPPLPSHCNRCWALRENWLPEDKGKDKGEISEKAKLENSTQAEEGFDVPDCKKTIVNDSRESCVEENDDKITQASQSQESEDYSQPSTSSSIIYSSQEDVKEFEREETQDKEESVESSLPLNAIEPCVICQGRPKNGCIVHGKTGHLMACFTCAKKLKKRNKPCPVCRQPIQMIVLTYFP

A word on the IC50: it is the concentration that gives 50% inhibition. High values mean lower potency, low ones higher potency. Compound `O=C1Nc2cc(Cl)ccc2[C@]12N[C@@H](Cc1ccccc1)[C@@H]([N+](=O)[O-])[C@@H]2c1cccc(Cl)c1` (racemic) registered a concentration for half-maximal inhibition (IC50) in data set [1] of 15.6 µM. On the same count and under the same terms, with `CCOc1cccc(CN2[C@@H](C)[C@@H](N)[C@H](c3cccc(Cl)c3F)[C@]23C(=O)Nc2cc(Cl)ccc23)c1` (racemic) the figure was 0.057 µM. Consider `C[C@H]1[C@@H](N)[C@H](c2cccc(Cl)c2F)[C@]2(C(=O)Nc3cc(Cl)ccc32)N1CC1CC1`, for which the values for the IC50 (in the data set with SK-OV-3; in the data set with SJSA-1; in data set [1]) were over 25 µM, 2.98 µM and 0.157 µM, respectively. `O=C(O)C[C@@H]1N[C@@]2(C(=O)Nc3cc(Cl)ccc32)[C@@H](c2cccc(Cl)c2)[C@@H]1[N+](=O)[O-]` (racemic) gave an IC50 in data set [1] of 18.6 µM. For the compound `O=C(O)CC[C@@H]1N[C@@]2(C(=O)Nc3cc(Cl)ccc32)[C@@H](c2cccc(Cl)c2)[C@@H]1[N+](=O)[O-]` (racemic), in data set [1], the IC50 stood at 16 µM. As to `O=C1Nc2cc(Cl)ccc2[C@@]12[C@@H](c1cccc(Cl)c1F)[C@@H]1NCC[C@@H]1N2CC1CC1`, the IC50 in the data set with SK-OV-3 is over 25 µM; in the data set on SJSA-1, 2.61 µM; in data set [1], 0.137 µM.

`CSC[C@@H]1N[C@@]2(C(=O)Nc3cc(Cl)ccc32)[C@@H](c2cccc(Cl)c2)[C@@H]1[N+](=O)[O-]` (racemic) displayed an IC50 in data set [1] of 24.6 µM. For orientation: bioavailability means dose-corrected exposure relative to a reference, in per cent. In general, clearance refers to a measure of how efficiently the substance is removed, as volume per time. Read a high clearance as a high capacity for elimination. Broadly, the AUC(0-t) is the area under the concentration-time curve up to a stated or last time point. By Cmax is commonly meant the peak of the concentration-time curve. As to `CCOc1cccc(CN2[C@H]3C[C@H](c4ccc(C(=O)O)cc4)N[C@H]3[C@H](c3cccc(Cl)c3F)[C@]23C(=O)Nc2cc(Cl)ccc23)c1`, the values for the IC50 in the data set with SK-OV-3 and in the data set with SJSA-1 were over 25 µM and 0.067 µM, respectively. In data set [2], the bioavailability turned out to be 13%. This compound gave a clearance in data set [3] of 23.2 mL/min/kg. In data set [4], this compound displayed an AUC(0-t) at 24 h of 8 µM·h. Also, the Vd in data set [5] stood at 1 L/kg. The compound further returned a Cmax in data set [6] of 3.4 µM.

For `CC(=O)N[C@@H]1[C@H](C)N(CC2CC2)[C@@]2(C(=O)Nc3cc(Cl)ccc32)[C@H]1c1cccc(Cl)c1F`, in data set [1], the concentration for half-maximal inhibition (IC50) was determined as 0.229 µM. Same read-out and setting: to `O=C1Nc2cc(Cl)ccc2[C@]12N[C@@H](Cn1cncn1)[C@@H]([N+](=O)[O-])[C@@H]2c1cccc(Cl)c1` (racemic) belongs 5.5 µM; to `O=C1Nc2cc(Cl)ccc2[C@]12N[C@@H](CO)[C@@H]([N+](=O)[O-])[C@@H]2c1cccc(Cl)c1` (racemic), 30.7 µM. In the case of `NC(=O)c1ccc([C@H]2C[C@H]3[C@@H](N2)[C@H](c2cccc(Cl)c2F)[C@]2(C(=O)Nc4cc(Cl)ccc42)N3CC2CC2)cc1`, the IC50 was over 25 µM with SK-OV-3 and 1.45 µM in the data set with SJSA-1. The same compound returned a bioavailability in data set [2] of 58%. In addition, the clearance in data set [3] was found to be 7.4 mL/min/kg. Moreover, the AUC(0-t) at 24 h in data set [4] amounted to 100 µM·h. In addition, the Vd in data set [5] stood at 2 L/kg. In addition, the highest level in data set [6] (Cmax) was 6.9 µM.

With `O=C(O)CN1CC[C@H]2[C@@H]1[C@H](c1cccc(Cl)c1F)[C@]1(C(=O)Nc3cc(Cl)ccc31)N2CC1CC1` (racemic), the midpoint of inhibition in data set [1], the IC50, lay at 0.039 µM. The same measure, in the same setting: to `O=C(O)CN1CC[C@H]2[C@@H]1[C@H](c1cccc(Cl)c1)[C@]1(C(=O)Nc3cc(Cl)ccc31)N2CC1CC1` (racemic) belongs 0.08 µM. As for `C[C@H]1[C@@H](NCC(=O)O)[C@H](c2cccc(Cl)c2F)[C@]2(C(=O)Nc3cc(Cl)ccc32)N1CC1CC1`, the IC50 is over 25 µM with SK-OV-3, 2.88 µM in the data set with SJSA-1 and 0.062 µM in data set [1].

With `C[C@@H]1N[C@@]2(C(=O)Nc3cc(Cl)ccc32)[C@@H](c2cccc(Cl)c2)[C@@H]1N` (racemic), in data set [1], half-maximal inhibition (IC50) required 74 µM.

`CC(C)(C)CN1C[C@@H](N)[C@H](c2cccc(Cl)c2)[C@]12C(=O)Nc1cc(Cl)ccc12` registered an IC50 in data set [1] of 0.819 µM. The same measure, in the same setting: to `CC(=O)N1CC[C@H]2[C@@H]1[C@H](c1cccc(Cl)c1F)[C@]1(C(=O)Nc3cc(Cl)ccc31)N2CC1CC1` (racemic) belongs 0.212 µM. Same read-out and setting: to `CC(C)CCN1[C@@H](Cn2cncn2)[C@@H](N)[C@H](c2cccc(Cl)c2)[C@]12C(=O)Nc1cc(Cl)ccc12` (racemic) belongs 2.06 µM.

Turning to `O=C1Nc2cc(Cl)ccc2[C@]12CNC[C@@H]2c1cccc(Cl)c1` (racemic), the IC50 in data set [1] turned out to be 36 µM. In data set [1], `CC(C)CCN1[C@@H](C)[C@@H](N)[C@H](c2cccc(Cl)c2)[C@]12C(=O)Nc1cc(Cl)ccc12` (racemic) displayed a 50% inhibitory concentration (IC50) of 1.07 µM. Still for that read-out and setting: with `C[C@@H]1N[C@@]2(C(=O)Nc3cc(Cl)ccc32)[C@@H](c2cccc(Cl)c2)[C@@H]1[N+](=O)[O-]` (racemic) the figure was 40 µM.

As for `COC(=O)c1ccc([C@H]2C[C@H]3[C@@H](N2)[C@H](c2cccc(Cl)c2F)[C@]2(C(=O)Nc4cc(Cl)ccc42)N3CC2CC2)cc1`, 0.081 µM corresponded to half-maximal inhibition in data set [1] (IC50). With `NC(=O)CC[C@@H]1N[C@@]2(C(=O)Nc3cc(Cl)ccc32)[C@@H](c2cccc(Cl)c2)[C@@H]1[N+](=O)[O-]` (racemic), the IC50 in data set [1] came out at 13.5 µM. In data set [1], `O=C1Nc2cc(Cl)ccc2[C@]12N[C@@H](Cc1c[nH]cn1)[C@@H]([N+](=O)[O-])[C@@H]2c1cccc(Cl)c1` (racemic) had a half-maximal inhibitory concentration (IC50) of 15.2 µM.

On to `C[C@H]1[C@@H](N)[C@H](c2cccc(Cl)c2)[C@]2(C(=O)Nc3cc(Cl)ccc32)N1CC1CC1`, for which the IC50 in data set [1] was 0.563 µM. As for `CCOc1cccc(CN2[C@H]3CCN(CC(=O)O)[C@H]3[C@H](c3cccc(Cl)c3F)[C@]23C(=O)Nc2cc(Cl)ccc23)c1`, the figures for the IC50 in the data set with SK-OV-3 and with SJSA-1 were over 25 µM and 0.287 µM, respectively.

In the case of `O=C1Nc2cc(Cl)ccc2[C@]12NC[C@@H]([N+](=O)[O-])[C@@H]2c1cccc(Cl)c1` (racemic), the IC50 in data set [1] amounted to 36.5 µM. With `CCOc1cccc(CN2[C@@H](C)[C@@H](N)[C@H](c3cccc(Cl)c3F)[C@]23C(=O)Nc2cc(Cl)ccc23)c1`, the half-maximal inhibitory concentration (IC50) in data set [1] is 0.034 µM. The same measure, in the same setting: with `NC(=O)c1cccc(C[C@@H]2N[C@@]3(C(=O)Nc4cc(Cl)ccc43)[C@@H](c3cccc(Cl)c3)[C@@H]2[N+](=O)[O-])c1` (racemic) the figure was 18.3 µM. On the same count and under the same terms, with `C[C@H]1[C@@H](NCc2ccc(C(=O)O)cc2)[C@H](c2cccc(Cl)c2F)[C@]2(C(=O)Nc3cc(Cl)ccc32)N1CC1CC1` the figure was 0.107 µM. Still for that read-out and setting: with `CC(C)CN1C[C@@H](N)[C@H](c2cccc(Cl)c2)[C@]12C(=O)Nc1cc(Cl)ccc12` the figure was 0.944 µM.
